Converted amounts (≈) assume the structure as drawn.
Key:
[1] = system: Staphylococcus aureus; assay: Antibacterial activity against methicillin-resistant Staphylococcus aureus ATCC 43300 measured after 24 hrs; format: functional; details: ATCC 43300, 24 h
Procedure, shortened: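 Broth microdilution modified from NCCLS. Mid-log bacteria at (0.5–1) × 10^5 CFU mL−1 in MHB, mixed with peptides serially diluted in 0.2% BSA. Incubated 24 h at 37 °C, read at A492. MIC taken as lowest concentration giving 95% growth inhibition. At least three independent experiments, each with three technical replicates.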

[2] = system: Escherichia coli; assay: Antibacterial activity against Escherichia coli K88 measured after 24 hrs; format: functional; details: K88, 24 h
Procedure, shortened: (§1)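 Broth microdilution adapted from NCCLS. Mid-log bacteria were diluted in MHB to a final (0.5–1) × 10^5 CFU mL−1. Peptides were serially diluted in 0.2% BSA and mixed with an equal volume of cells. After 24 h at 37 °C, MIC was read at A492 as the lowest concentration inhibiting 95% of growth. At least three independent experiments, each with three technical replicates.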

[3] = system: Salmonella typhimurium; assay: Antibacterial activity against Salmonella typhimurium C7731 measured after 24 hrs; format: functional, Salmonella enterica subsp. enterica serovar Typhimurium; details: Salmonella enterica, C7731, 24 h; procedure, shortened: as §1
[4] = system: Staphylococcus epidermidis; assay: Antibacterial activity against Staphylococcus epidermidis ATCC 12228 measured after 24 hrs; format: functional; details: ATCC 12228, 24 h; procedure, shortened: as §1
[5] = system: Candida albicans; assay: Antifungal activity against Candida albicans cgmcc2.2086 measured after 48 hrs by broth microdilution method; format: functional; details: cgmcc2.2086, 48 h
Procedure, shortened: (§2)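 Modified CLSI M27-A2 microdilution. Yeast colonies were diluted in MOPS-buffered RPMI 1640 to a final (0.5–1) × 10^3 CFU mL−1 and mixed with an equal volume of peptide serially diluted in 0.2% BSA. After 48 h at 28 °C, MIC was read at A492 as the lowest concentration inhibiting 95% of growth. At least three independent experiments, each with three technical replicates.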

[6] = system: Candida parapsilosis; assay: Antifungal activity against Candida parapsilosis cgmcc2.3989 measured after 48 hrs by broth microdilution method; format: functional; details: Lodderomyces parapsilosis, cgmcc2.3989, 48 h; procedure, shortened: as §2
[7] = system: Escherichia coli; assay: Bactericidal activity against Escherichia coli ATCC 25922 incubated for 24 hrs followed by replating on agar plate and measured after overnight incubation; format: functional; details: ATCC 25922, 24 h, read-out: MBC>99.9
Procedure, shortened: (§3)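 After the 24 h, 37 °C MHB microdilution (0.5–1 × 10^5 CFU mL−1 inoculum, peptides diluted in 0.2% BSA), 50 μL from each well was plated on agar and incubated overnight. MBC was taken as the lowest concentration killing >99.9% of cells. Three or more independent experiments, each with triplicate technical replicates.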

[8] = system: Escherichia coli; assay: Bactericidal activity against Escherichia coli UB1005 incubated for 24 hrs followed by replating on agar plate and measured after overnight incubation; format: functional; details: UB1005, 24 h, read-out: MBC>99.9
Procedure, shortened: (§4)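 Mid-log bacteria diluted in MHB to (0.5–1) × 10^5 CFU/mL and mixed 1:1 with peptide serially diluted in 0.2% BSA. After 24 h at 37 °C, 50 μL of each mixture was plated on agar and incubated overnight. MBC taken as the lowest concentration killing >99.9% of cells. At least three independent experiments, each with three technical replicates.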

[9] = Bactericidal activity against Salmonella pullorum ATCC 7913 incubated for 24 hrs followed by replating on agar plate and measured after overnight incubation; format: functional, Salmonella enterica subsp. enterica serovar Pullorum; details: Salmonella enterica, ATCC 7913, 24 h; read-out: MBC>99.9; procedure, shortened: as §4
[10] = system: Pseudomonas aeruginosa; assay: Bactericidal activity against Pseudomonas aeruginosa ATCC 27853 incubated for 24 hrs followed by replating on agar plate and measured after overnight incubation; format: functional; details: ATCC 27853, 24 h, read-out: MBC>99.9; procedure, shortened: as §4
[11] = system: Escherichia coli; assay: Bactericidal activity against Escherichia coli K88 incubated for 24 hrs followed by replating on agar plate and measured after overnight incubation; format: functional; details: K88, 24 h, read-out: MBC>99.9; procedure, shortened: as §4
[12] = system: Escherichia coli; assay: Bactericidal activity against Escherichia coli 078 incubated for 24 hrs followed by replating on agar plate and measured after overnight incubation; format: functional; details: Escherichia coli, 078, 24 h; read-out: MBC>99.9; procedure, shortened: as §3
[13] = system: Salmonella typhimurium; assay: Bactericidal activity against Salmonella typhimurium C7731 incubated for 24 hrs followed by replating on agar plate and measured after overnight incubation; format: functional, Salmonella enterica subsp. enterica serovar Typhimurium; details: Salmonella enterica, C7731, 24 h; read-out: MBC>99.9; procedure, shortened: as §4
[14] = system: Staphylococcus aureus; assay: Bactericidal activity against Staphylococcus aureus ATCC 29213 incubated for 24 hrs followed by replating on agar plate and measured after overnight incubation; format: functional; details: ATCC 29213, 24 h, read-out: MBC>99.9
Procedure, shortened: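 After the 24 h, 37 °C MHB microdilution MIC assay, 50 μL from each well was plated on agar and incubated overnight. MBC taken as lowest peptide concentration killing >99.9% of cells. At least three independent experiments, each with three technical replicates.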

[15] = system: Escherichia coli; assay: Antibacterial activity against Escherichia coli ATCC 25922 measured after 18 to 24 hrs in presence of ZnCl2; format: functional
[16] = system: Escherichia coli; assay: Antibacterial activity against Escherichia coli ATCC 25922 measured after 18 to 24 hrs in presence of NH4Cl; format: functional
[17] = system: Staphylococcus aureus; assay: Antibacterial activity against Staphylococcus aureus ATCC 29213 measured after 18 to 24 hrs in presence of MgCl2; format: functional
[18] = system: Staphylococcus aureus; assay: Antibacterial activity against Staphylococcus aureus ATCC 29213 measured after 18 to 24 hrs in presence of ZnCl2; format: functional
Procedure, shortened: (§5)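 MIC broth microdilution (MHB, 0.2% BSA peptide diluent, A492, 95% inhibition) run in the presence of physiological salts at final concentrations of 6 μM NH4Cl or 8 μM ZnCl2. Three independent assays, each with three technical replicates.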

[19] = system: Staphylococcus aureus; assay: Antibacterial activity against Staphylococcus aureus ATCC 29213 measured after 18 to 24 hrs in presence of NH4Cl; format: functional; procedure, shortened: as §5
[20] = system: Candida albicans; assay: Antifungal activity against Candida albicans cgmcc2.2086 measured after 48 hrs in presence of NaCl by broth microdilution method; format: functional; details: cgmcc2.2086, 48 h
[21] = system: Candida albicans; assay: Antifungal activity against Candida albicans cgmcc2.2086 measured after 48 hrs in presence of MgCl by broth microdilution method; format: functional; details: cgmcc2.2086, 48 h
[22] = system: Candida albicans; assay: Antifungal activity against Candida albicans cgmcc2.2086 measured after 48 hrs in presence of FeCl by broth microdilution method; format: functional; details: cgmcc2.2086, 48 h
[23] = Therapeutic index, ratio of MHC10 for hemolytic activity in human RBC to MIC95 against Candida albicans cgmcc2.2086; format: toxicity; details: human red blood cells (erythrocytes), read-out: TI
Procedure, shortened: (§6)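 Therapeutic index = MHC divided by MIC. MHC is the lowest concentration giving >10% lysis of human RBC (1 h, 37 °C, 1-128 µM, A576). MIC is 95% growth inhibition by broth microdilution: bacteria in MHB 24 h at 37 °C; Candida in MOPS-buffered RPMI 1640 at (0.5–1) × 10^3 CFU mL−1, 48 h at 28 °C.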

[24] = Therapeutic index, ratio of MHC10 for hemolytic activity in human RBC to MIC95 against Candida parapsilosis cgmcc2.3989; format: toxicity; details: human red blood cells (erythrocytes), read-out: TI; procedure, shortened: as §6
[25] = Therapeutic index, ratio of MHC10 for hemolytic activity in human RBC to MIC95 against Candida tropicalis cgmcc2.1975; format: toxicity; details: human red blood cells (erythrocytes), read-out: TI; procedure, shortened: as §6

Molecule	MIC95 [1] [µM]	MIC95 [2] [µM]	MIC95 [3] [µM]	MIC95 [4] [µM]	MIC95 [5] [µM]	MIC95 [6] [µM]	MBC [7] [µM]	MBC [8] [µM]	MBC [9] [µM]	MBC [10] [µM]	MBC [11] [µM]	MBC [12] [µM]	MBC [13] [µM]	MBC [14] [µM]	MIC95 [15] [µM]	MIC95 [16] [µM]	MIC95 [17] [µM]	MIC95 [18] [µM]	MIC95 [19] [µM]	MIC95 [20] [µM]	further results
CC(C)(O/N=C(\C(=O)N[C@@H]1C(=O)N2C(C(=O)[O-])=C(C[n+]3ccccc3)CS[C@H]12)c1csc(N)n1)C(=O)O [CEFTAZIDIME]	16 (≈ 8.75 µg/mL)	1 (≈ 0.547 µg/mL)	1 (≈ 0.547 µg/mL)	16 (≈ 8.75 µg/mL)	> 128	> 128	2 (≈ 1.09 µg/mL)	2 (≈ 1.09 µg/mL)	2 (≈ 1.09 µg/mL)	4 (≈ 2.19 µg/mL)	1 (≈ 0.547 µg/mL)	0.5 (≈ 0.273 µg/mL)	1 (≈ 0.547 µg/mL)	16 (≈ 8.75 µg/mL)	2	2	16	16	16	> 128	MIC95 [21]: > 128 µM; MIC95 [22]: > 128 µM
H-AARIILRLRFR-NH2	2	4	4	2	8	4	8	8	8	32	8	8	8	4	4	4	2	2	2	32	MIC95 [21]: 8 µM; MIC95 [22]: 8 µM; selectivity ratio [23]: 50.8; selectivity ratio [24]: 50.8; selectivity ratio [25]: 50.8
H-AARIILRWFRR-NH2	8	2	4	2	8	4	2	4	8	16	4	4	8	8	2	2	4	2	4	16	MIC95 [21]: 16 µM; MIC95 [22]: 8 µM; selectivity ratio [23]: 50.8; selectivity ratio [24]: 50.8; selectivity ratio [25]: 50.8
CC[C@H](C)[C@H](NC(=O)CN)C(=O)NCC(=O)N[C@@H](C)C(=O)N[C@H](C(=O)N[C@@H](CC(C)C)C(=O)N[C@@H](CCCCN)C(=O)N[C@H](C(=O)N[C@@H](CC(C)C)C(=O)N[C@H](C(=O)N[C@H](C(=O)NCC(=O)N[C@@H](CC(C)C)C(=O)N1CCC[C@H]1C(=O)N[C@@H](C)C(=O)N[C@@H](CC(C)C)C(=O)N[C@H](C(=O)N[C@@H](CO)C(=O)N[C@@H](Cc1c[nH]c2ccccc12)C(=O)N[C@H](C(=O)N[C@@H](CCCCN)C(=O)N[C@@H](CCCNC(=N)N)C(=O)N[C@@H](CCCCN)C(=O)N[C@@H](CCCNC(=N)N)C(=O)N[C@@H](CCC(N)=O)C(=O)N[C@@H](CCC(N)=O)C(N)=O)[C@@H](C)CC)[C@@H](C)CC)[C@@H](C)O)[C@@H](C)O)C(C)C)C(C)C [MELITTIN]	1 (≈ 2.85 µg/mL)	1 (≈ 2.85 µg/mL)	2 (≈ 5.69 µg/mL)	2 (≈ 5.69 µg/mL)	4 (≈ 11.4 µg/mL)	2 (≈ 5.69 µg/mL)	4 (≈ 11.4 µg/mL)	2 (≈ 5.69 µg/mL)	2 (≈ 5.69 µg/mL)	4 (≈ 11.4 µg/mL)	2 (≈ 5.69 µg/mL)	2 (≈ 5.69 µg/mL)	4 (≈ 11.4 µg/mL)	8 (≈ 22.8 µg/mL)	2	2	4	4	4	8	MIC95 [21]: 4 µM; MIC95 [22]: 4 µM; selectivity ratio [23]: 0.32; selectivity ratio [24]: 0.32; selectivity ratio [25]: 0.32

From ChEMBL document CHEMBL4350958, “Rational Design of Short Peptide Variants by Using Kunitzin-RE, an Amphibian-Derived Bioactivity Peptide, for Acquired Potent Broad-Spectrum Antimicrobial and Improved Therapeutic Potential of Commensalism Coinfection of Pathogens” (J Med Chem, 2019)
